# Measured values taken from ChEMBL document CHEMBL1122688, “Antimycotic azoles. 7. Synthesis and antifungal properties of a series of novel triazol-3-ones” (1984).
# Experiments:
# [1] = test system: Aspergillus fumigatus; assay: In vitro antifungal activity against Aspergillus fumigatus; assay type: functional
# Summary of the method: (§1)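 Fungal growth-inhibition screen (Godefroi method) against dermatophytes, yeasts, moulds and other fungi. The value is the lowest concentration (µg/mL) giving total inhibition of growth, tested up to 100 µg/mL.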
# [2] = test system: Candida albicans; assay: In vitro antifungal activity against Candida albicans; assay type: functional; summary of the method: as §1
# [3] = test system: Candida tropicalis; assay: In vitro antifungal activity against Candida tropicalis; assay type: functional; summary of the method: as §1
# [4] = test system: Cryptococcus neoformans; assay: In vitro antifungal activity against Cryptococcus neoformans; assay type: functional; summary of the method: as §1
# [5] = test system: Microsporum canis; assay: In vitro antifungal activity against Microsporum canis; assay type: functional; summary of the method: as §1
# [6] = In vitro antifungal activity against Mucor sp; assay type: functional; summary of the method: as §1
# [7] = test system: Phialophora verrucosa; assay: In vitro antifungal activity against Phialophora verrucosa; assay type: functional; summary of the method: as §1
# [8] = test system: Rattus norvegicus; assay: In vivo activity against vaginal candidoses in rats, measured as the ratio of animals cured/animals infected (C/I) at dose 1.25 mg/kg; C/I = 13/33; assay type: functional
# [9] = test system: Saprolegnia; assay: In vitro antifungal activity against Saprolegnia sp; assay type: functional; summary of the method: as §1
# [10] = test system: Sporothrix schenckii; assay: In vitro antifungal activity against Sporothrix schenck ii; assay type: functional; summary of the method: as §1
# [11] = test system: Trichophyton benhamiae; assay: In vitro antifungal activity against Trichophyton mentagrophytes; assay type: functional, Arthroderma benhamiae; summary of the method: as §1
# [12] = test system: Trichophyton rubrum; assay: In vitro antifungal activity against Trichophyton rubrum; assay type: functional; summary of the method: as §1
# [13] = In vivo activity against microsporosis guinea pig, measured as the ratio of animals cured/animals infected (C/I) at dose 10 mg/kg; C/I = 6/6; assay type: functional
# [14] = In vivo activity against microsporosis guinea pig, measured as the ratio of animals cured/animals infected (C/I) at dose 1.25 mg/kg; C/I = 12/15; assay type: functional
# [15] = In vivo activity against microsporosis guinea pig, measured as the ratio of animals cured/animals infected (C/I) at dose 2.5 mg/kg; C/I = 11/12; assay type: functional
# [16] = In vivo activity against vaginal candidoses in rats, measured as the ratio of animals cured/animals infected (C/I) at dose 2.5 mg/kg; C/I = 29/34; assay type: functional
# [17] = In vivo activity against vaginal candidoses in rats, measured as the ratio of animals cured/animals infected (C/I) at dose 0.63 mg/kg; C/I = 7/40; assay type: functional
# [18] = In vivo activity against vaginal candidoses in rats, measured as the ratio of animals cured/animals infected (C/I) at dose 10 mg/kg; C/I = 12/12; assay type: functional
# [19] = In vivo activity against microsporosis guinea pig, measured as the ratio of animals cured/animals infected (C/I) at dose 20 mg/kg; 30/30; assay type: functional
# [20] = In vivo activity against microsporosis guinea pig, measured as the ratio of animals cured/animals infected (C/I) at dose 10 mg/kg; 4/34; assay type: functional
# [21] = In vivo activity against microsporosis guinea pig, measured as the ratio of animals cured/animals infected (C/I) at dose 2.5 mg/kg;0/14; assay type: functional
# [22] = In vivo activity against vaginal candidoses in rats, measured as the ratio of animals cured/animals infected (C/I) at dose 2.5 mg/kg; 2/8; assay type: functional
# [23] = In vivo activity against vaginal candidoses in rats, measured as the ratio of animals cured/animals infected (C/I) at dose 1.25 mg/kg; 0/12; assay type: functional
# [24] = In vivo activity against vaginal candidoses in rats, measured as the ratio of animals cured/animals infected (C/I) at dose 10 mg/kg; 173/181; assay type: functional
# [25] = test system: Rattus norvegicus; assay: In vivo activity against vaginal candidoses in rats, measured as the ratio of animals cured/animals infected (C/I) at dose 1.25 mg/kg; C/I = 16/18; assay type: functional
# [26] = In vivo activity against microsporosis guinea pig, measured as the ratio of animals cured/animals infected (C/I) at dose 10 mg/kg; C/I = 4/8; assay type: functional
# [27] = In vivo activity against microsporosis guinea pig, measured as the ratio of animals cured/animals infected (C/I) at dose 1.25 mg/kg; C/I = 0/8; assay type: functional
# [28] = In vivo activity against microsporosis guinea pig, measured as the ratio of animals cured/animals infected (C/I) at dose 2.5 mg/kg; C/I = 3/10; assay type: functional
# [29] = In vivo activity against vaginal candidoses in rats, measured as the ratio of animals cured/animals infected (C/I) at dose 0.63 mg/kg; C/I = 4/12; assay type: functional
# [30] = In vivo activity against vaginal candidoses in rats, measured as the ratio of animals cured/animals infected (C/I) at dose 2.5 mg/kg; C/I = 13/15; assay type: functional
# [31] = In vivo activity against vaginal candidoses in rats, measured as the ratio of animals cured/animals infected (C/I) at dose 10 mg/kg; C/I = 10/12; assay type: functional
# [32] = In vivo activity against microsporosis guinea pig, measured as the ratio of animals cured/animals infected (C/I) at dose 10 mg/kg; C/I = 2/6; assay type: functional
# [33] = In vivo activity against microsporosis guinea pig, measured as the ratio of animals cured/animals infected (C/I) at dose 2.5 mg/kg; C/I = 0/8; assay type: functional
# [34] = In vivo activity against vaginal candidoses in rats, measured as the ratio of animals cured/animals infected (C/I) at dose 2.5 mg/kg; C/I = 6/6; assay type: functional
# [35] = In vivo activity against vaginal candidoses in rats, measured as the ratio of animals cured/animals infected (C/I) at dose 0.63 mg/kg; C/I = 4/11; assay type: functional
# [36] = In vivo activity against vaginal candidoses in rats, measured as the ratio of animals cured/animals infected (C/I) at dose 1.25 mg/kg; C/I = 6/6; assay type: functional
# [37] = In vivo activity against microsporosis guinea pig, measured as the ratio of animals cured/animals infected (C/I) at dose 2.5 mg/kg; 0/2; assay type: functional
# [38] = In vivo activity against microsporosis guinea pig, measured as the ratio of animals cured/animals infected (C/I) at dose 10 mg/kg; 1/2; assay type: functional
# [39] = In vivo activity against vaginal candidoses in rats, measured as the ratio of animals cured/animals infected (C/I) at dose 2.5 mg/kg; 0/2; assay type: functional
# [40] = In vivo activity against microsporosis guinea pig, measured as the ratio of animals cured/animals infected (C/I) at dose 10 mg/kg; C/I = 2/4; assay type: functional
# [41] = In vivo activity against microsporosis guinea pig, measured as the ratio of animals cured/animals infected (C/I) at dose 2.5 mg/kg; C/I = 0/2; assay type: functional
# [42] = In vivo activity against vaginal candidoses in rats, measured as the ratio of animals cured/animals infected (C/I) at dose 2.5 mg/kg; C/I = 0/2; assay type: functional
# [43] = test system: Rattus norvegicus; assay: In vivo activity against vaginal candidoses in rats, measured as the ratio of animals cured/animals infected (C/I) at dose 1.25 mg/kg; C/I = 3/12; assay type: functional
# [44] = In vivo activity against microsporosis guinea pig, measured as the ratio of animals cured/animals infected (C/I) at dose 10 mg/kg; C/I = 4/4; assay type: functional
# [45] = In vivo activity against microsporosis guinea pig, measured as the ratio of animals cured/animals infected (C/I) at dose 1.25 mg/kg; C/I = 0/6; assay type: functional
# [46] = In vivo activity against microsporosis guinea pig, measured as the ratio of animals cured/animals infected (C/I) at dose 2.5 mg/kg; C/I = 2/6; assay type: functional
# [47] = In vivo activity against vaginal candidoses in rats, measured as the ratio of animals cured/animals infected (C/I) at dose 2.5 mg/kg; C/I = 4/11; assay type: functional
# [48] = In vivo activity against vaginal candidoses in rats, measured as the ratio of animals cured/animals infected (C/I) at dose 0.63 mg/kg; C/I = 0/4; assay type: functional
# [49] = In vivo activity against vaginal candidoses in rats, measured as the ratio of animals cured/animals infected (C/I) at dose 10 mg/kg; C/I = 5/6; assay type: functional
# [50] = test system: Rattus norvegicus; assay: In vivo activity against vaginal candidoses in rats, measured as the ratio of animals cured/animals infected (C/I) at dose 1.25 mg/kg; C/I = 12/22; assay type: functional
# [51] = In vivo activity against microsporosis guinea pig, measured as the ratio of animals cured/animals infected (C/I) at dose 1.25 mg/kg; C/I = 2/6; assay type: functional
# [52] = In vivo activity against microsporosis guinea pig, measured as the ratio of animals cured/animals infected (C/I) at dose 2.5 mg/kg; C/I = 7/12; assay type: functional
# [53] = In vivo activity against vaginal candidoses in rats, measured as the ratio of animals cured/animals infected (C/I) at dose 2.5 mg/kg; C/I = 20/24; assay type: functional
# [54] = In vivo activity against vaginal candidoses in rats, measured as the ratio of animals cured/animals infected (C/I) at dose 0.63 mg/kg; C/I = 2/12; assay type: functional
Structure (SMILES),Inhibition [1] [µg/mL],Inhibition [2] [µg/mL],Inhibition [3] [µg/mL],Inhibition [4] [µg/mL],Inhibition [5] [µg/mL],Inhibition [6] [µg/mL],Inhibition [7] [µg/mL],Inhibition [9] [µg/mL],Inhibition [10] [µg/mL],Inhibition [11] [µg/mL],Inhibition [12] [µg/mL],also measured
CCC(C)n1ncn(-c2ccc(N3CCN(c4ccc(OC[C@@H]5COC(Cn6cncn6)(c6ccc(Cl)cc6Cl)O5)cc4)CC3)cc2)c1=O (stereo partly drawn),>100,>100,100,100,>100,>100,>100,>100,>100,10,10,C/I ratio [8]: 0.394; C/I ratio [13]: 1; C/I ratio [14]: 0.8; C/I ratio [15]: 11; C/I ratio [16]: 0.853; C/I ratio [17]: 0.175; C/I ratio [18]: 1
CC(=O)N1CCN(c2ccc(OCC3COC(Cn4ccnc4)(c4ccc(Cl)cc4Cl)O3)cc2)CC1 (stereo not drawn) [KETOCONAZOLE],–,–,–,–,–,–,–,–,–,–,–,C/I ratio [19]: 1; C/I ratio [20]: 0.118; C/I ratio [21]: 0; C/I ratio [22]: 0.25; C/I ratio [23]: 0; C/I ratio [24]: 0.956
CCn1ncn(-c2ccc(N3CCN(c4ccc(OC[C@@H]5COC(Cn6cncn6)(c6ccc(Cl)cc6Cl)O5)cc4)CC3)cc2)c1=O (stereo partly drawn),>100,100,1,10,>100,>100,>100,>100,>100,1,1,C/I ratio [25]: 16; C/I ratio [26]: 0.5; C/I ratio [27]: 0; C/I ratio [28]: 0.3; C/I ratio [29]: 4; C/I ratio [30]: 0.867; C/I ratio [31]: 0.833
Cc1nn(CC(C)C)c(=O)n1-c1ccc(N2CCN(c3ccc(OC[C@@H]4COC(Cn5cncn5)(c5ccc(Cl)cc5Cl)O4)cc3)CC2)cc1 (stereo partly drawn),>100,100,1,100,>100,> 100,>100,>100,>100,10,>100,C/I ratio [32]: 0.333; C/I ratio [27]: 0; C/I ratio [33]: 0; C/I ratio [34]: 1; C/I ratio [35]: 0.364; C/I ratio [36]: 1
C=CCn1ncn(-c2ccc(N3CCN(c4ccc(OC[C@@H]5COC(Cn6ccnc6)(c6ccc(Cl)cc6Cl)O5)cc4)CC3)cc2)c1=O (stereo partly drawn),–,–,–,–,–,–,–,–,–,–,–,Lowest level of total inhibition [5]: > 100 µg/mL; C/I ratio [37]: 0; C/I ratio [38]: 1; C/I ratio [39]: 0
CC(C)n1ncn(-c2ccc(N3CCN(c4ccc(OC[C@@H]5COC(Cn6ccnc6)(c6ccc(Cl)cc6Cl)O5)cc4)CC3)cc2)c1=O (stereo partly drawn),>100,100,100,>100,>100,>100,>100,>100,>100,100,100,C/I ratio [40]: 0.5; C/I ratio [41]: 0; C/I ratio [42]: 0
Cn1ncn(-c2ccc(N3CCN(c4ccc(OC[C@@H]5COC(Cn6ccnc6)(c6ccc(Cl)cc6Cl)O5)cc4)CC3)cc2)c1=O (stereo partly drawn),100,>100,1,1,>100,>100,>100,100,>100,1,1,C/I ratio [43]: 0.25; C/I ratio [44]: 1; C/I ratio [45]: 0; C/I ratio [46]: 0.333; C/I ratio [47]: 0.364; C/I ratio [48]: 0; C/I ratio [49]: 0.833
CC(C)n1ncn(-c2ccc(N3CCN(c4ccc(OC[C@@H]5COC(Cn6cncn6)(c6ccc(Cl)cc6Cl)O5)cc4)CC3)cc2)c1=O (stereo partly drawn),>100,>100,>100,>100,>100,>100,>100,>100,>100,100,>100,C/I ratio [50]: 0.545; C/I ratio [13]: 1; C/I ratio [51]: 2; C/I ratio [52]: 0.583 (not active); C/I ratio [53]: 0.833; C/I ratio [54]: 0.167; C/I ratio [49]: 0.833
